Assay [1] can be described thus: In vitro potency against TNF alpha induced expression of intercellular adhesion molecule-1 on human vascular endothelial cells using CAM ELISA assay. (In general: ELISA stands for enzyme-linked immunosorbent assay.)
Assay [2] has as its target T1, Vascular cell adhesion protein 1 (Homo sapiens, UniProt P19320).
T1 sequence (P19320 whole entry): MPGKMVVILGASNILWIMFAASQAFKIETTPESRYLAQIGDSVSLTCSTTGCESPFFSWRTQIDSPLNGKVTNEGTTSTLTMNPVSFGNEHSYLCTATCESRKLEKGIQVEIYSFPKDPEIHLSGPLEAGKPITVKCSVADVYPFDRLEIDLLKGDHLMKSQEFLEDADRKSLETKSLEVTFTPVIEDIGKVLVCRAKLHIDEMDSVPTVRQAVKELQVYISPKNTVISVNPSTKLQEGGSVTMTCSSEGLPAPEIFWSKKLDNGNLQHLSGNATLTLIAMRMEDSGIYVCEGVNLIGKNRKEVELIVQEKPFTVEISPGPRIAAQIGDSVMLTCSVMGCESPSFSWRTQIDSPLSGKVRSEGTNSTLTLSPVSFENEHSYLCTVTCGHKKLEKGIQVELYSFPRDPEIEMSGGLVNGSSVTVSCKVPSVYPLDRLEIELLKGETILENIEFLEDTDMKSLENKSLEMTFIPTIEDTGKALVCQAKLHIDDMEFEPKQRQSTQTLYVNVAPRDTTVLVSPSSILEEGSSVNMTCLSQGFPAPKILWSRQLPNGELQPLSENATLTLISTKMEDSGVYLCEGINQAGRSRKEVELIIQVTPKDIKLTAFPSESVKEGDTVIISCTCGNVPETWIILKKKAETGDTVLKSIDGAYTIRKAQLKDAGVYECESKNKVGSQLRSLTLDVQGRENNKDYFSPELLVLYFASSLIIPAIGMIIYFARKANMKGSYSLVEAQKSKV
In words: In vitro potency against TNF alpha induced expression of VCAM-1 on human vascular endothelial cells using CAM ELISA assay. The procedure, abridged:
(§1)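 Surface E-selectin, ICAM-1 or VCAM-1 was detected with mouse monoclonal primary antibody (overnight, 4 °C), then HRP anti-mouse IgG and OPD, with absorbance read at 490 nm. IC50 from triplicates; SEM across repeat triplicate runs.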

The nature of assay [3]: In vitro potency against TNF alpha induced expression of Selectin E on human vascular endothelial cells using CAM ELISA assay.
Assay [4] deals with Intercellular adhesion molecule 1 (Homo sapiens, UniProt P05362). The assay can be described thus: In vitro potency against TNF alpha induced expression of intercellular adhesion molecule-1 on human vascular endothelial cells using CAM ELISA assay. The procedure, abridged:
as §1

A further assay deals with T2, E-selectin (Homo sapiens, UniProt P16581).
T2 sequence (P16581 whole entry): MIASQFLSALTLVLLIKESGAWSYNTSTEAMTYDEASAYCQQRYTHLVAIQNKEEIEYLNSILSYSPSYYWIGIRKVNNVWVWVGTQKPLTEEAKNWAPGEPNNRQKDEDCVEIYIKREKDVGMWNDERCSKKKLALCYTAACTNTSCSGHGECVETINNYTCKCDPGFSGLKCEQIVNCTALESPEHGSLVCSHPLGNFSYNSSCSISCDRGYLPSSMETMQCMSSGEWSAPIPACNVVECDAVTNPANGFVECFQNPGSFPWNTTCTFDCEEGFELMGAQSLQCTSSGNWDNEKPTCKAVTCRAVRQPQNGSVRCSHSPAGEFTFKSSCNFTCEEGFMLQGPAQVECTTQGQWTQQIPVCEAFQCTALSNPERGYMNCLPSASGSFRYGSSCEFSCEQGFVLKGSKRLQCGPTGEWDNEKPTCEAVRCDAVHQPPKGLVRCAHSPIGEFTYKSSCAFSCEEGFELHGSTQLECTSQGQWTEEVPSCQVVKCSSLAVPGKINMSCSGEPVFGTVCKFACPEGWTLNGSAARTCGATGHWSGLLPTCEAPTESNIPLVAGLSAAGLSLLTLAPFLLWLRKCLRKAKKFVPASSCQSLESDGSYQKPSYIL
The assay can be described thus: In vitro potency against TNF alpha induced expression of Selectin E on human vascular endothelial cells using CAM ELISA assay. In short, it runs like this: as §1

Bounds are passed on as bounds.

Intercellular adhesion molecule 1, sequence (P05362 whole entry): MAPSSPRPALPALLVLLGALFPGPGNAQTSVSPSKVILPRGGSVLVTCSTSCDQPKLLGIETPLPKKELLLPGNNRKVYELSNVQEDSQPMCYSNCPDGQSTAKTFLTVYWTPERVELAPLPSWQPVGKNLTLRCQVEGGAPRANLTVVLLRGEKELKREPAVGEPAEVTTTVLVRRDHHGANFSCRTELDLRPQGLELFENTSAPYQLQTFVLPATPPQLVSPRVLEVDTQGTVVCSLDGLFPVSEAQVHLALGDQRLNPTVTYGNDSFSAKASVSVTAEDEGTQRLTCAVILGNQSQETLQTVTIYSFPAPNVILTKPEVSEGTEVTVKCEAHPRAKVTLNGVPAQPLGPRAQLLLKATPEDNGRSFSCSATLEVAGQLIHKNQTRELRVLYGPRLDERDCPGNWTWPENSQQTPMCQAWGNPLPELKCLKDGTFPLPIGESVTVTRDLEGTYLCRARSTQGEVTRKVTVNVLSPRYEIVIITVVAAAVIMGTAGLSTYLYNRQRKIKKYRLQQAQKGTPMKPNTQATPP

As for `Cc1ccc(Sc2cncc3sc(C(N)=O)cc23)cc1C` [4-(3,4-Dimethyl-phenylsulfanyl)-thieno[2,3-c]pyridine-2-carboxylic acid amide], the half-maximal inhibitory concentration (IC50) is 0.008 µM in assay [1], more than 1 µM in assay [2] and 0.013 µM in assay [3].
`NC(=O)c1cc2c(Sc3ccccn3)cncc2s1` [4-(Pyridin-2-ylsulfanyl)-thieno[2,3-c]pyridine-2-carboxylic acid amide]: the IC50 was determined as 2.3 µM in assay [1], 65 µM in assay [2] and 0.66 µM in assay [3].
The like results for `Cc1cccc(Sc2cncc3sc(C(N)=O)cc23)c1` [4-m-Tolylsulfanyl-thieno[2,3-c]pyridine-2-carboxylic acid amide] were, in that order, 0.14 µM, more than 4 µM and 0.045 µM.
Consider `CCc1cc2c(SCc3ccccc3)ncnc2s1` [4-Benzylsulfanyl-6-ethyl-thieno[2,3-d]pyrimidine], for which the IC50 in assay [1] was 99 µM; in assay [2] it was 17 µM; in assay [3] it was 95 µM.
The like results for `CCc1cc2c(NCc3ccccc3)ncnc2s1` [Benzyl-(6-ethyl-thieno[2,3-d]pyrimidin-4-yl)-amine] were, in that order, 56 µM, 59 µM and 49 µM.
For `Cc1ccc(Sc2cncc3sc(/C=N/OCC(=O)O)cc23)cc1` [(4-p-Tolylsulfanyl-thieno[2,3-c]pyridin-2-ylmethyleneaminooxy)-acetic acid] the same measures were more than 4 µM, more than 4 µM and more than 4 µM.
With `Cc1ccc(Sc2cncc3sc(C(N)=O)cc23)c(C)c1` [4-(2,4-Dimethyl-phenylsulfanyl)-thieno[2,3-c]pyridine-2-carboxylic acid amide], the concentration for half-maximal inhibition (IC50) was determined as 0.054 µM in assay [1], 0.77 µM in assay [2] and 0.043 µM in assay [3].
The like results for `CCc1cc2c(Sc3nnc(N)s3)ncnc2s1` [GNF-Pf-1931] were, in that order, 6.3 µM, 2.5 µM and 3 µM.
The like results for `Cc1ccc(Sc2ccnc3sc(C(N)=O)cc23)cc1` [4-p-Tolylsulfanyl-thieno[2,3-b]pyridine-2-carboxylic acid amide] were, in that order, 39 µM, 15 µM and 16 µM.
The like results for `CCc1cc2c(Sc3nnc(C)s3)ncnc2s1` [6-Ethyl-4-(5-methyl-[1,3,4]thiadiazol-2-ylsulfanyl)-thieno[2,3-d]pyrimidine] were, in that order, 5 µM, 3.5 µM and 4 µM.
In the case of `Cc1ccc(Sc2cncc3sccc23)cc1` [4-p-Tolylsulfanyl-thieno[2,3-c]pyridine], the values for the IC50 in assay [1], in assay [2] and in assay [3] were 1.8 µM, 2.1 µM and 1.7 µM, respectively.
The like results for `Cc1ccc(Sc2cncc3sc(C(=O)NCCCN4CCOCC4)cc23)cc1` [4-p-Tolylsulfanyl-thieno[2,3-c]pyridine-2-carboxylic acid (3-morpholin-4-yl-propyl)-amide] were, in that order, more than 4 µM, more than 4 µM and more than 4 µM.
The like results for `Cc1occc1Sc1cncc2sc(C(N)=O)cc12` [4-(2-Methyl-furan-3-ylsulfanyl)-thieno[2,3-c]pyridine-2-carboxylic acid amide] were, in that order, 0.57 µM, more than 1 µM and 0.6 µM.
The like results for `Cc1ccc(Sc2cncc3sc(C(N)=S)cc23)cc1` [4-p-Tolylsulfanyl-thieno[2,3-c]pyridine-2-carbothioic acid amide] were, in that order, 0.16 µM, 19 µM and 0.15 µM.
For `NC(=O)c1cc2c(Sc3ccc(C(F)(F)F)cc3)cncc2s1` [4-(4-Trifluoromethyl-phenylsulfanyl)-thieno[2,3-c]pyridine-2-carboxylic acid amide], the IC50 in assay [1] is 0.039 µM; in assay [2], more than 0.1 µM; in assay [3] it was 0.044 µM.
Turning to `Cc1ccc(Sc2cncc3sc(C(N)=O)cc23)cc1` [4-p-Tolylsulfanyl-thieno[2,3-c]pyridine-2-carboxylic acid amide], the IC50 in assay [2] was more than 1 µM.
For the compound `Cc1ccc(Sc2cncc3sc(C(C)N=O)cc23)cc1` (centres undefined) [1-(4-p-Tolylsulfanyl-thieno[2,3-c]pyridin-2-yl)-ethanone oxime], the 50% inhibitory concentration (IC50) in assay [2] is more than 1 µM; in assay [4], 0.085 µM; against E-selectin, 0.055 µM.
For `Cc1ccc(Sc2cncc3sc(CN=O)cc23)cc1` [4-p-Tolylsulfanyl-thieno[2,3-c]pyridine-2-carbaldehyde oxime] the same measures were more than 4 µM, 1.9 µM and 1.5 µM.
As to `CCc1cc2c(=O)[nH]cnc2s1` [MLS000029626], the concentration for half-maximal inhibition (IC50) in assay [1], in assay [2] and in assay [3] was more than 100 µM each time.
Regarding `NC(=O)c1cc2c(Sc3ccc(Cl)c(Cl)c3)cncc2s1` [4-(3,4-Dichloro-phenylsulfanyl)-thieno[2,3-c]pyridine-2-carboxylic acid amide], the IC50 was 0.037 µM in assay [1], more than 1 µM in assay [2] and 0.1 µM in assay [3].
For `CCc1cc2c(Cl)ncnc2s1` [4-Chloro-6-ethyl-thieno[2,3-d]pyrimidine] the same measures were more than 100 µM, 18 µM and 27 µM.
For `Cc1ccc(Sc2cncc3sc(C(=O)NN)cc23)cc1` [4-p-Tolylsulfanyl-thieno[2,3-c]pyridine-2-carboxylic acid hydrazide] the same measures were 0.032 µM, 46 µM and 0.032 µM.

What is called IC50 is the point on the concentration scale where inhibition reaches its midpoint. A higher IC50 goes with lower potency.

The values are drawn from BindingDB's records for doi:10.1021/jm000452m (Abbott Laboratories, 2001).
